According to ChEMBL document CHEMBL4428114, “An LP1 analogue, selective MOR agonist with a peculiar pharmacological profile, used to scrutiny the ligand binding domain” (Bioorg Med Chem, 2016):
The source made the active and inactive calls.

Experiments:
[1] = molecular target: Delta-type opioid receptor (Homo sapiens, UniProt P41143); assay: Displacement of [3H]DPDPE from human DOR expressed in CHO cells; type: cell-based
[2] = molecular target: Mu-type opioid receptor (Cavia porcellus) (UniProt P97266); assay: Agonist activity at MOR in Dunkin-Hartley guinea pig ileum assessed as inhibition of electrically-evoked contractions in presence of opioid receptor antagonist naloxone; type: tissue-based
Procedure, shortened: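 Cumulative concentration–response curves were run on electrically stimulated guinea-pig ileum strips (2 g load; 0.1 Hz, 0.3 ms, 200 mA) with a single naloxone concentration of 10^-6 M. […]. Contractions were scored as percentage change from baseline.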

Mu-type opioid receptor [3] = molecular target: T1, Mu-type opioid receptor (Homo sapiens, UniProt P35372); assay: Displacement of [3H]DAMGO from MOR in HEK293 cells; type: cell-based
[4] = molecular target: Kappa-type opioid receptor (Rattus norvegicus, UniProt P34975); assay: Displacement of [3H]U69593 from rat KOR expressed in CHO cells; type: cell-based
[5] = Selectivity ratio of Ki for displacement of [3H]U69593 from rat KOR expressed in CHO cells to Ki for displacement of [3H]DAMGO from MOR in HEK293 cells; type: cell-based
Homo sapiens [6] = organism: Homo sapiens; assay: Selectivity ratio of Ki for displacement of [3H]DPDPE from human DOR expressed in CHO cells to Ki for displacement of [3H]DAMGO from MOR in HEK293 cells; type: cell-based
Mus musculus [7] = assay: Antinociceptive activity in CB1 mouse assessed as increase in tail flick latency at 5 mg/kg, ip after 60 mins; type: functional, organism-based
Mus musculus [8] = assay: Antinociceptive activity in CB1 mouse assessed as increase in tail flick latency at 5 mg/kg, ip up to 90 mins; type: functional, organism-based
[9] = molecular target: Mu-type opioid receptor (Cavia porcellus) (UniProt P97266); assay: Agonist activity at MOR in Dunkin-Hartley guinea pig ileum assessed as inhibition of electrically-evoked contractions; type: tissue-based
Procedure, shortened: (§1)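 Guinea-pig ileum strips held under a 2 g load and equilibrated for 60 min. Contractions were evoked by transmural single pulses (0.1 Hz, 0.3 ms, 200 mA), followed by a further 60–90 min equilibration with repeated Krebs changes. Compound was added cumulatively, at least 5 min per step. Inhibition was expressed as percentage change from baseline, with EC50 from non-linear curve fitting (n = 6–8).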

Homo sapiens [10] = organism: Homo sapiens; assay: Selectivity ratio of Ki for displacement of [3H]Diprenorphine from human KOR expressed in HEK293 cell membranes to Ki for displacement of [3H]Diprenorphine from human MOR expressed in HEK293 cell membranes
[11] = molecular target: Kappa-type opioid receptor (Homo sapiens, UniProt P41145); assay: Displacement of [3H]Diprenorphine from human KOR expressed in HEK293 cell membranes by liquid scintillation counting
Mu-type opioid receptor [12] = molecular target: T1, Mu-type opioid receptor; assay: Displacement of [3H]Diprenorphine from human MOR expressed in HEK293 cell membranes by liquid scintillation counting
Mus musculus [13] = assay: Antinociceptive activity in CB1 mouse assessed as increase in tail flick latency at 5 mg/kg, ip administered 45 mins post naloxone challenge measured up to 90 mins in presence of naloxone; type: functional, organism-based
Procedure, shortened: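 Naloxone was given at 3 mg/kg ip, 45 min before 5 mg/kg ip test compound, in male Swiss CB1 mice (25–30 g). Infrared tail-flick latency (lower third of tail, 10 s cutoff, baseline mean of three readings) was measured at 30, 60 and 90 min post-injection (n = 8).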

[14] = molecular target: Mu-type opioid receptor (Cavia porcellus) (UniProt P97266); assay: Agonist activity at MOR in Dunkin-Hartley guinea pig ileum assessed as inhibition of electrically-evoked contractions in presence of mu-opioid receptor agonist DAMGO; type: tissue-based; procedure, shortened: as §1
[15] = molecular target: Mu-type opioid receptor (Cavia porcellus) (UniProt P97266); assay: Agonist activity at MOR in Dunkin-Hartley guinea pig ileum assessed as inhibition of electrically-evoked contractions in presence of mu-opioid receptor antagonist naloxonazine; type: tissue-based
Procedure, shortened: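 Electrically stimulated guinea-pig ileum strips (2 g load; single pulses 0.1 Hz, 0.3 ms, 200 mA) were tested with naloxonazine present at 10^-6 M. Agonist was added cumulatively, at least 5 min apart, after 60–90 min equilibration in Krebs. Response was taken as percentage inhibition from baseline, with EC50 by non-linear fitting (n = 6–8).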

[16] = molecular target: Mu-type opioid receptor (Cavia porcellus) (UniProt P97266); assay: Agonist activity at MOR in Dunkin-Hartley guinea pig ileum assessed as inhibition of electrically-evoked contractions in presence of kappa-opioid receptor antagonist norBNI; type: tissue-based; procedure, shortened: as §1
Mus musculus [17] = assay: Antinociceptive activity in ip dosed CB1 mouse assessed as increase in tail flick latency after 30 mins; type: functional, organism-based

T1 sequence (P35372 whole entry): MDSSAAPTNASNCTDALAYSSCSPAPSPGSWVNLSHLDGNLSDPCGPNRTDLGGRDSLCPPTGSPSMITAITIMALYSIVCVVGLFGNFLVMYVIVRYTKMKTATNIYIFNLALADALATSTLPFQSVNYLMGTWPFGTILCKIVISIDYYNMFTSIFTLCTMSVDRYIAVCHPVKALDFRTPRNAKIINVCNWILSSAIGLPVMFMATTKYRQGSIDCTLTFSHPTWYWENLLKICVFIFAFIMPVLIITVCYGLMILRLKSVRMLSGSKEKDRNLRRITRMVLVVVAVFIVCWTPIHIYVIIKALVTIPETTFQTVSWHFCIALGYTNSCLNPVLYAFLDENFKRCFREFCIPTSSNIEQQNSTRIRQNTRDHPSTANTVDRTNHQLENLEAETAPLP
Delta-type opioid receptor, sequence (P41143 whole entry): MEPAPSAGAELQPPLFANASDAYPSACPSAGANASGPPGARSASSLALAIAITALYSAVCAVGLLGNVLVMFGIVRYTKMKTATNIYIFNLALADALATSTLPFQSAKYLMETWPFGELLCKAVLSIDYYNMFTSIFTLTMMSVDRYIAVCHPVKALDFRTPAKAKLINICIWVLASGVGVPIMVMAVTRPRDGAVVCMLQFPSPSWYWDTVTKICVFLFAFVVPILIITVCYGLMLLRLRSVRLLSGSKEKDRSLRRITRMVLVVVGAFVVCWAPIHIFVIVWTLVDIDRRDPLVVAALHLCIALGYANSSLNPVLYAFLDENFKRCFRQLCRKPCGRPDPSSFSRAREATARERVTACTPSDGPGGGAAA
Mu-type opioid receptor (Cavia porcellus), sequence (P97266 whole entry): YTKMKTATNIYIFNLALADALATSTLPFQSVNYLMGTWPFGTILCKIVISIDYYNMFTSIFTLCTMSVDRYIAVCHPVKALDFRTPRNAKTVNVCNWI
Kappa-type opioid receptor (Rattus norvegicus, UniProt P34975), sequence (P34975 whole entry): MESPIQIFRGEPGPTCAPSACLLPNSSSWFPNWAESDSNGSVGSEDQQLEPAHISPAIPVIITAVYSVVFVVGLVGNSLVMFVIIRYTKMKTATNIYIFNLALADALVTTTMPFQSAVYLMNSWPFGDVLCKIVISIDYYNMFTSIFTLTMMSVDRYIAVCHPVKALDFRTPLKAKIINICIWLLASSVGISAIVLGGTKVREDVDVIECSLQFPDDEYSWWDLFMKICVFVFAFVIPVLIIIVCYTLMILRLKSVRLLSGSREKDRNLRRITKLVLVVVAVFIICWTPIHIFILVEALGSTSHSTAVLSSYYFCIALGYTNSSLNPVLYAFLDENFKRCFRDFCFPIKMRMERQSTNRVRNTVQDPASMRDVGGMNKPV
Kappa-type opioid receptor (Homo sapiens, UniProt P41145), sequence (P41145 whole entry): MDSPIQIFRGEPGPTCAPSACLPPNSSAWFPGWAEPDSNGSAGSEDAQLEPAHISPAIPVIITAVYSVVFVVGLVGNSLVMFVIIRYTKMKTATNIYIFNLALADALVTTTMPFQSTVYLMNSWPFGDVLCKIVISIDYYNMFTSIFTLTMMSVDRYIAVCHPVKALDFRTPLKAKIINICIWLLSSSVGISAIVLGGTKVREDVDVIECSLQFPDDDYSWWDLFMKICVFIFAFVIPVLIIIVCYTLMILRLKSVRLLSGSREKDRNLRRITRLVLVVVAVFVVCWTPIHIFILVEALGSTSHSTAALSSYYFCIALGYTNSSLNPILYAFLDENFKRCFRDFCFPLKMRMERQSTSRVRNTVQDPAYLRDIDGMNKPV

Row | SMILES | Ki [1] | Ki (Mu-type opioid receptor [3]) | Ki [4] | Ratio Ki [5] | Ratio Ki (Homo sapiens [6]) | further results
1 | C[C@H]1[C@H]2Cc3ccc(O)cc3[C@]1(C)CCN2CCC(=O)NC(c1ccccc1)c1ccccc1 | 2900 nM | 84 nM | 680 nM | 8.09 | 34.5 | pD2 [2]: 4.1
2 | CN1CC[C@]23c4c5ccc(O)c4O[C@H]2[C@@H](O)C=C[C@H]3[C@H]1C5 | – | – | – | – | – | Activity (Mus musculus [7]): Active; Activity (Mus musculus [8]): Active
3 | C[C@H]1[C@H]2Cc3ccc(O)cc3[C@]1(C)CCN2CCC(=O)N(C)C(c1ccccc1)c1ccccc1 | 1400 nM | 160 nM | 370 nM | 2.31 | 8.75 | pD2 [9]: 5.7
4 | C[C@H]1[C@H]2Cc3ccc(O)cc3[C@]1(C)CCN2CCC(=O)N1CCc2ccccc2C1c1ccccc1 (mixture of isomers) | – | 96 nM | – | – | – | –
5 | C[C@H]1[C@H]2Cc3ccc(O)cc3[C@]1(C)CCN2CCC(=O)Nc1ccccc1 | – | – | 110 nM | 132 | 33.8 | –
6 | C[C@H]1[C@H]2Cc3ccc(O)cc3[C@]1(C)CCN2CCC(=O)N1CCc2ccccc2[C@@H]1c1ccccc1 | 2900 nM | 380 nM | 900 nM | 12.5 | 35 | –
7 | COc1ccsc1CNCC[C@@]1(c2ccccn2)CCC2(CCCC2)OC1 | – | – | – | – | – | Ratio Ki (Homo sapiens [10]): 1670; Ki [11]: < 10000 nM; Ki (Mu-type opioid receptor [12]): 6 nM
8 | C[C@H]1[C@H]2Cc3ccc(O)cc3[C@]1(C)CCN2CCC(=O)N1CCc2ccccc2[C@H]1c1ccccc1 | 7900 nM | 470 nM | 1900 nM | 4.04 | 16.8 | –
9 | C[C@H]1[C@H]2Cc3ccc(O)cc3[C@]1(C)CCN2CCC(=O)NCC(c1ccccc1)c1ccccc1 | 440 nM | 0.5 nM | 190 nM | 380 | 880 | Activity (Mus musculus [13]): inactive; pD2 [14]: 7; pD2 [2]: 6.4; Activity [9]: Dose-dependent effect; pD2 [9]: 6.8; pD2 [15]: 6.5; pD2 [16]: 6.9; Activity (Mus musculus [17]): Dose-dependent effect; Activity (Mus musculus [8]): Active
